In publication PMC8914349 (Molecular cancer therapeutics, 2020):
Read-outs that look alike come from different tables or passages of the source. Marks after values point to notes of the source that are not given here.

What was measured:
[1] = system: canine MM cells (M1, M5, M2, M3, and Jones); assay: MTS viability assay, 72h, canine MM cell lines; assay type: cell-based; conditions: canine MM cells in vitro, single agent
canine MM cell = conditions: cited from earlier work
[2] = system: human cutaneous melanoma cells (WM3311, WM2032, WM853–2 and WM858); assay: MTS viability assay, 72h, human cutaneous melanoma cell lines; assay type: cell-based
[3] = system: Ras/MAPK and PI3K/Akt/mTOR signal transduction targets; assay type: cell-based, canine; conditions: for target inhibition in vitro (western blot): trametinib 10 nM, sapanisertib 40 nM, 4 and 24h, M1, M5 and Jones
In short: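 Cell lysates were immunoblotted for p-AKT, p-S6 and p-ERK (pathway activation) and for cyclin D1, cyclin B1, Bim, Bcl-xl, Mcl-1 and p-Bad.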

[4] = Preliminary dose range study in mice with canine M1 or M5 MM xenografts; assay type: in vivo; conditions: daily 3.0 mg/Kg, oral
[5] = assay type: in vivo, mice; conditions: for Liver hepatocelluar vacuolation, numbers of animals / Renal tubules scattered isolated necrosis and regeneration, numbers of animals / Renal tubules zonal cortical degeneration/necrosis, numbers of animals / Spleen red and white pulp hypocellularity, numbers of animals / Spleen lymphocytolysis, numbers of animals / Spleen lymphoid and hematopoietic hyperplasia, numbers of animals / Bone marrow hypocellularity, numbers of animals: n = 5
In short: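 Non-tumor-bearing female nu/nu nude mice (n=5 per group) were dosed by oral gavage in 0.5% HPMC/0.2% Tween for 21 days. […] Bone marrow, kidney, spleen, liver and other organs were fixed for histopathology. Animals per lesion were counted and graded minimal/moderate/severe. Blood was taken into EDTA for complete counts before removal.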

[6] = system: p-ERK, p-AKT, p-S6 and p-4E-BP1 in M1 or M5 canine MM xenografts; assay: Drug target modulation in vivo in tumor xenografts; parameters: species or system mice; conditions: three consecutive days; for p-ERK level in tumors: sapanisertib 2.0 mg/Kg or trametinib 5.0 mg/Kg oral
In short: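 Female nu/nu athymic nude mice, 6–8 weeks old, received 1×10⁶ M1 or M5 cells s.c. in the flank and were randomized at 75–150 mm³ (five per group). […] Tumor lysates went to western blot and fixed sections to H&E plus p-ERK/p-S6 IHC.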

[7] = system: M1-derived metastatic subline; assay: Tail vein injection metastasis study; assay type: in vivo, mice; conditions: trametinib 5.0 mg/Kg daily, sapanisertib 2.0 mg/Kg three times a week, four-week treatment
[8] = Single administration plasma pharmacokinetics in tumor-bearing mice; assay type: in vivo; conditions: mouse plasma
In short: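 Plasma and tumor were taken from two mice per group per timepoint over 2–48 h. Validated LC-MS/MS was used; sapanisertib was read by MRM m/z 310.2→268.1, calibrated 1–1000 ng/mL. Noncompartmental analysis for destructive sampling gave Cmax, T1/2 and AUC to last timepoint, with AUC error by Bailer's method.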

[9] = system: M1 or M5 canine MM subcutaneous xenografts; conditions: oral 5.0 mg/Kg trametinib or 2.0 mg/Kg sapanisertib EOD for 3 weeks, single agents
mTOR = conditions: ATP-competitive mTOR selective inhibitor; ref https://adisinsight.springer.com/drugs/800030541; https://drugs.ncats.io/substance/JGH0DF1U03#activemoieties; cited from earlier work
[10] = patients receiving the clinically approved dose of 2 mg trametinib; cited from earlier work
[11] = sapanisertib 2mg/kg daily, no lesion
[12] = sapanisertib 2mg/kg daily, severity + minimal
[13] = sapanisertib 2mg/kg daily, severity ++ moderate
[14] = sapanisertib 2mg/kg daily, severity +++ severe
[15] = sapanisertib 2mg/kg every other day, no lesion
[16] = sapanisertib 2mg/kg every other day, severity + minimal

## Nc1ccc(-c2ccc3ncc4ccc(=O)n(-c5cccc(C(F)(F)F)c5)c4c3c2)cn1 [Torin 2]
[1]
  cytotoxicity / sensitivity of cells: highly effective

## Cn1c(=O)n(-c2ccc(C(C)(C)C#N)cc2)c2c3cc(-c4cnc5ccccc5c4)ccc3ncc21 [dactolisib]
Canine MM cell; canine MM cells
  cytotoxicity: dose dependent cytotoxicity

## CC(C)n1nc(-c2ccc3oc(N)nc3c2)c2c(N)ncnc21 [sapanisertib]
[2]; Homo sapiens, WM2032, 72 h
  IC50: 10 to 100 nM
[3]; canine MM cells
  cyclin expression (western blot): effective in reducing cyclin B1
  phosphorylation of Bad: inhibited phosphorylation of Bad
[3]; some cell lines
  reciprocal activation of ERK1/2: apparent reciprocal activation of ERK1/2
[3]
  target inhibition in vitro (western blot): inhibited their respective Ras/MAPK and PI3K/Akt/mTOR signal transduction targets
[4]
  tolerability: not well tolerated
[5]; 2.0 mg/Kg alone EOD
  tolerability: well tolerated
[5]; sapanisertib 2.0 mg/Kg daily
  white blood cell counts finding: lymphopenia
[5]; [11]
  Liver hepatocelluar vacuolation, numbers of animals: 2
  Renal tubules scattered isolated necrosis and regeneration, numbers of animals: 5
  Renal tubules zonal cortical degeneration/necrosis, numbers of animals: 1
  Spleen red and white pulp hypocellularity, numbers of animals: 1
[5]; [12]
  Liver hepatocelluar vacuolation, numbers of animals: 1
  Renal tubules zonal cortical degeneration/necrosis, numbers of animals: 1
  Spleen lymphocytolysis, numbers of animals: 5
  Spleen lymphoid and hematopoietic hyperplasia, numbers of animals: 2
  Spleen red and white pulp hypocellularity, numbers of animals: 2
[5]; [13]
  Bone marrow hypocellularity, numbers of animals: 3 ^†
  Liver hepatocelluar vacuolation, numbers of animals: 1
  Renal tubules zonal cortical degeneration/necrosis, numbers of animals: 3
  Spleen red and white pulp hypocellularity, numbers of animals: 2
[5]; [14]
  Bone marrow hypocellularity, numbers of animals: 2
  Liver hepatocelluar vacuolation, numbers of animals: 1
[5]; [15]
  Bone marrow hypocellularity, numbers of animals: 5
  Liver hepatocelluar vacuolation, numbers of animals: 5
  Renal tubules scattered isolated necrosis and regeneration, numbers of animals: 1
  Renal tubules zonal cortical degeneration/necrosis, numbers of animals: 5
  Spleen lymphocytolysis, numbers of animals: 2
  Spleen lymphoid and hematopoietic hyperplasia, numbers of animals: 2
  Spleen red and white pulp hypocellularity, numbers of animals: 5
[5]; [16]
  Renal tubules scattered isolated necrosis and regeneration, numbers of animals: 4
  Spleen lymphocytolysis, numbers of animals: 3
  Spleen lymphoid and hematopoietic hyperplasia, numbers of animals: 3
[6]
  p-ERK level in tumors: increased p-ERK level
[6]; sapanisertib 2.0 mg/Kg oral
  p-AKT, p-S6 and p-4EBP-1 levels in tumors: reduced p-AKT as well as downstream effectors p-S6 and p-4EBP-1 levels
[7]
  intrathoracic metastatic tumor burden: not as effective as trametinib in abating metastasis
[8]
  T1/2 in the presence of trametinib compared to sapanisertib alone: approximately 50%
  change in sapanisertib PK in the presence of trametinib: no significant change
[9]
  tolerability: tolerated with some varying body weight fluctuation
  tumor growth: inhibited compared to vehicle-treated controls initially, but progression became evident over time
mTOR
  selectivity for PI3K: > 100 fold

## CC(=O)Nc1cccc(-n2c(=O)n(C3CC3)c(=O)c3c(Nc4ccc(I)cc4F)n(C)c(=O)c(C)c32)c1 [trametinib]
[1]
  cytotoxicity / sensitivity of cells: sensitive
[2]; human cutaneous melanoma cells, regardless of Ras and NF1 mutation status
  sensitivity of cells: sensitive
[3]; canine MM cells
  Bcl-xl levels: reduced Bcl-xl levels
  cyclin expression (western blot): reduced the expression of cyclins D1 and B1
[3]
  target inhibition in vitro (western blot): inhibited their respective Ras/MAPK and PI3K/Akt/mTOR signal transduction targets
[6]
  p-ERK level in tumors: less compared to vehicle-only treated mice
[7]
  intrathoracic metastatic tumor burden: significantly less metastatic tumor burdens in the thorax compared to control vehicle-treated mice
[9]
  tumor growth: inhibited compared to vehicle-treated controls initially, but progression became evident over time
Canine MM cell; read-out: IC50, inhibiting canine MM cell growth in vitro
  IC50: ~10 nM
[10]
  AUC: 248 ng·h/mL
  Cmax: 8.03 ng/mL
